Laboratory results published in ChEMBL document CHEMBL4325831, “Novel Pyrrole-Imidazole Polyamide Hoechst Conjugate Suppresses Epstein-Barr Virus Replication and Virus-Positive Tumor Growth” (J Med Chem, 2018).
The source made the active and inactive calls. The rule behind the calls is not given here.

Key:
[1] = Inhibition of recombinant EBNA1 binding to biotin-labeled Epstein-Barr virus OriP hairpin DNA EBNA1 site 1 assessed as dissociation constant by SPR assay; design: species or system human gammaherpesvirus 4
human gammaherpesvirus 4 [2] = assay: Inhibition of recombinant EBNA1 binding to biotin-labeled Epstein-Barr virus OriP hairpin DNA EBNA1 site 1 assessed as reduction in RU increase at 200 nM by SPR assay
Summary of the method: (§1)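 SPR in HBS-EP (10 mM HEPES pH 7.4, 150 mM NaCl, 3 mM EDTA, 0.005% P20) at 25 °C. Biotin hairpin DNA (200 nM) captured at 700–900 RU on streptavidin. Polyamide (200 nM) injected at 25 μL/min for 4 min with no dissociation phase, then 100 nM recombinant EBNA1 for 3 min. Relative reduction in RU rise recorded.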

Human gammaherpesvirus 4 [3] = assay: Inhibition of Epstein-Barr virus-induced human Daudi cell proliferation assessed reduction in cell viability at 10 uM measured at day 3 and day 6 post dose following media refreshment every 3 days trypan blue dye-based assay; assay type: functional, organism-based
Summary of the method: (§2)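 5 × 10^5 cells in 2 mL medium with 10 μM polyamide. After 3 days an equal volume of fresh medium containing polyamide was added. Living cells counted by 0.4% trypan blue exclusion at days 3 and 6. Significance by one-way ANOVA.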

[4] = Inhibition of recombinant EBNA1 binding to biotin-labeled Epstein-Barr virus OriP hairpin DNA EBNA1 site 2 assessed as dissociation constant by SPR assay; design: species or system human gammaherpesvirus 4
[5] = Toxicity in Balb/c mouse infected with Epstein-Barr virus positive human Raji cells assessed as body weight loss at 5 to 10 mg/kg, sc administered every 3 days for 25 days and measured every 3 days before drug injection; assay type: organism-based; settings: in vivo
Summary of the method: (§3)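 Female Balb/c nude mice given 1 × 10^7 Raji cells sc in left flank (in 100 μL serum-free RPMI). Dosing began at tumor ~50 mm3 (L × W × 1/2W). Compound in 100 μL 5% DMSO/0.9% NaCl, injected sc around tumor every 3 days, eight injections; vehicle n = 6, treated groups n = 7. Tumor size and body weight taken before each injection. Tumor DNA analysed by real-time PCR for relative EBV copy number.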

MOLT-4 [6] = assay: Cell growth inhibition of human MOLT4 cells at 10 uM measured at day 3 and day 6 following media refreshment every 3 days by trypan blue dye-based assay; assay type: functional; summary of the method: as §2
human gammaherpesvirus 4 [7] = assay: Inhibition of EBNA1 binding to Epstein-Barr virus OriP DNA in […] cells assessed as reduction in EBV copy number at 10 uM after 120 hrs by qRT-PCR analysis; assay type: cell-based
Summary of the method: (§4)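 Raji (5 × 10^5), B95-8 (5 × 10^5) or Daudi (1 × 10^6) cells cultured with 10 μM polyamide. Genomic DNA extracted at intervals (Raji every 24 h). SYBR real-time PCR in triplicate: 95 °C 5 min, then 40 cycles of 95 °C 10 s / 60 °C 30 s, followed by melt curve. EBV copies relative to cellular DNA by ΔΔCt.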

Raji [8] = assay: Inhibition of EBNA1 binding to Epstein-Barr virus OriP DNA in human Raji cells assessed as reduction in EBNA1 protein expression up to 20 uM after 24 hrs by Western blot analysis; assay type: cell-based; settings: human gammaherpesvirus 4
Summary of the method: (§5)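 Raji cells exposed 24 h to 0, 1, 2, 5, 10 or 20 μM. Cells lysed in nondenaturing buffer with protease inhibitors and run on 10% SDS-PAGE, then PVDF. Membranes probed overnight at 4 °C for EBNA1, EBNA2 and GAPDH, HRP secondary 1 h, chemiluminescent detection. At least triplicate.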

Jurkat = assay: Cell growth inhibition of human Jurkat cells after 72 hrs by MTT assay; assay type: functional
Summary of the method: (§6)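 Suspension cells seeded at 7 × 10^3 per well, adherent at 3 × 10^3 per well, in quadruplicate across a concentration series. Grown 72 h, then viability relative to control read by MTT. GI50 from sigmoidal dose–response fit; at least triplicate experiments. RPMI-based medium for suspension lines, high-glucose DMEM for MDA-MB-231, both with 10% FBS, 5% CO2, 37 °C.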

Human gammaherpesvirus 4 [9] = assay: Inhibition of Epstein-Barr virus-induced […] cell proliferation after 72 hrs by MTT assay; assay type: functional; settings: human gammaherpesvirus 4, B-95-8, 72 h; summary of the method: as §6
MOLT-4 [10] = assay: Cell growth inhibition of human MOLT4 cells after 72 hrs by MTT assay; assay type: functional; settings: MOLT-4, 72 h; summary of the method: as §6
[11] = Inhibition of recombinant EBNA1 binding to biotin-labeled Epstein-Barr virus OriP hairpin DNA EBNA1 site 2 mutant assessed as dissociation constant by SPR assay; design: species or system human gammaherpesvirus 4
Summary of the method: (§7)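 SPR on a streptavidin-coated chip (about 16 000 RU) carrying biotinylated short hairpin DNA, loaded at 200 nM and immobilized to about 700–900 RU. Run in HBS-EP (10 mM HEPES pH 7.4, 150 mM NaCl, 3 mM EDTA, 0.005% P20) at 25 °C. Polyamides were diluted first in ultrapure water, then into a concentration gradient. ka and kd were fitted from sensorgrams.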

Raji [12] = assay: Inhibition of EBNA1 binding to Epstein-Barr virus OriP DNA in human Raji cells at 10 uM after 24 to 48 hrs by chIP assay; assay type: cell-based; settings: human gammaherpesvirus 4
Summary of the method: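 Raji cells with 10 μM polyamide, 8 × 10^6 harvested at 0, 24 and 48 h. Formaldehyde fixation, enzymatic chromatin ChIP; 2% input kept. IP overnight with 1 μg anti-EBNA1 or mouse IgG1, magnetic-bead capture. OriP detected by SYBR qPCR (95 °C 5 min; 40 cycles of 95 °C 15 s / 60 °C 60 s). ΔΔCt relative to input.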

Human gammaherpesvirus 4 [13] = assay: Inhibition of Epstein-Barr virus-induced human Raji cell proliferation xenografted in Balb/c mouse assessed as reduction in tumor size at 10 mg/kg, sc administered every 3 days for 25 days and measured every 3 days before drug injection; assay type: functional, organism-based; summary of the method: as §3
Human gammaherpesvirus 4 [14] = assay: Antiviral activity against Epstein-Barr virus positive human Raji cells xenografted in Balb/c mouse assessed as reduction in EBV DNA copy at 5 to 10 mg/kg, sc administered every 3 days for 25 days; assay type: functional, organism-based; summary of the method: as §3
MDA-MB-231 = assay: Cell growth inhibition of human MDA-MB-231 cells after 72 hrs by MTT assay; assay type: functional; settings: MDA-MB-231, 72 h; summary of the method: as §6
Human gammaherpesvirus 4 [15] = assay: Inhibition of Epstein-Barr virus-induced human Raji cell proliferation after 72 hrs by MTT assay; assay type: functional; settings: human gammaherpesvirus 4, Raji; summary of the method: as §6
Human gammaherpesvirus 4 [16] = assay: Inhibition of Epstein-Barr virus-induced human Raji cell proliferation xenografted in Balb/c mouse assessed as reduction in tumor size at 5 mg/kg, sc administered every 3 days for 25 days and measured every 3 days before drug injection; assay type: functional, organism-based; summary of the method: as §3
Daudi = assay: Inhibition of EBNA1 binding to Epstein-Barr virus OriP DNA in human Daudi cells assessed as reduction in EBV copy number at 10 uM after 120 hrs by qRT-PCR analysis; assay type: cell-based; settings: human gammaherpesvirus 4; summary of the method: as §4
Raji [17] = assay: Inhibition of EBNA1 binding to Epstein-Barr virus OriP DNA in human Raji cells assessed as reduction in EBV copy number at 10 uM after 120 hrs by qRT-PCR analysis; assay type: cell-based; settings: human gammaherpesvirus 4; summary of the method: as §4
[18] = Inhibition of recombinant EBNA1 binding to biotin-labeled Epstein-Barr virus OriP hairpin DNA EBNA1 site 1 mutant assessed as dissociation constant by SPR assay; design: species or system human gammaherpesvirus 4; summary of the method: as §7
Raji [19] = assay: Inhibition of EBNA1 binding to Epstein-Barr virus OriP DNA in human Raji cells assessed as reduction in EBNA2 protein expression up to 20 uM after 24 hrs by Western blot analysis; assay type: cell-based; settings: human gammaherpesvirus 4; summary of the method: as §5
RPMI-8226 = assay: Cell growth inhibition of human RPMI8226 cells after 72 hrs by MTT assay; assay type: functional; settings: RPMI-8226, 72 h; summary of the method: as §6
human gammaherpesvirus 4 [20] = assay: Inhibition of recombinant EBNA1 binding to biotin-labeled Epstein-Barr virus OriP hairpin DNA EBNA1 site 2 assessed as reduction in RU increase at 200 nM by SPR assay; summary of the method: as §1
NALM-6 = assay: Cell growth inhibition of human NALM6 cells after 72 hrs by MTT assay; assay type: functional; settings: NALM-6, 72 h; summary of the method: as §6
Human gammaherpesvirus 4 [21] = assay: Inhibition of Epstein-Barr virus-induced human Raji cell proliferation assessed reduction in cell viability at 10 uM measured at day 3 and day 6 post dose following media refreshment every 3 days trypan blue dye-based assay; assay type: functional, organism-based; summary of the method: as §2
Human gammaherpesvirus 4 [22] = assay: Inhibition of Epstein-Barr virus-induced human Daudi cell proliferation after 72 hrs by MTT assay; assay type: functional; settings: human gammaherpesvirus 4, Daudi; summary of the method: as §6

SMILES | Kd [1] [µM] | fold change (FC) (human gammaherpesvirus 4 [2]) | inhibition (Human gammaherpesvirus 4 [3]) | Kd [4] [µM] | growth inhibition (GI) (MOLT-4 [6]) | inhibition (Raji [8]) | GI50 (Jurkat) [µM] | GI50 (Human gammaherpesvirus 4 [9]) [µM] | GI50 (MOLT-4 [10]) [µM] | Kd [11] [µM] | inhibition (Raji [12]) | GI50 (MDA-MB-231) [µM] | GI50 (Human gammaherpesvirus 4 [15]) [µM] | inhibition (Raji [17]) | Kd [18] [µM] | inhibition (Raji [19]) | GI50 (RPMI-8226) [µM] | fold change (FC) (human gammaherpesvirus 4 [20]) | GI50 (NALM-6) [µM] | inhibition (Human gammaherpesvirus 4 [21]) | other results
CN(C)CCCNC(=O)c1cc(NC(=O)c2nc(NC(=O)c3cc(NC(=O)c4cc(NC(=O)[C@@H](CCNC(=O)c5cc(NC(=O)c6cc(NC(=O)c7cc(NC(=O)c8nccn8C)cn7C)cn6C)cn5C)NC(=O)CCCOc5ccc(-c6nc7cc(-c8nc9cc(N%10CCN(C)CC%10)ccc9[nH]8)ccc7[nH]6)cc5)cn4C)cn3C)cn2C)cn1C | 0.0228 | 0.583 | Active | 0.0129 | inactive | Dose-dependent effect | > 100 | 9.42 | 25 | 0.187 | Active | > 100 | 8 | Active | 0.747 | Dose-dependent effect | 24.5 | 0.412 | 22.2 | Active | Activity [5]: Non-Toxic; inhibition (human gammaherpesvirus 4 [7]): Active; inhibition (Human gammaherpesvirus 4 [13]): Active; Activity (Human gammaherpesvirus 4 [14]): Active; inhibition (Human gammaherpesvirus 4 [16]): Active; inhibition (Daudi): Active; GI50 (Human gammaherpesvirus 4 [22]): 4.02 µM
CN(C)CCCNC(=O)c1cc(NC(=O)c2cc(NC(=O)c3cc(NC(=O)c4cc(NC(=O)[C@@H](CCNC(=O)c5cc(NC(=O)c6cc(NC(=O)c7nc(NC(=O)c8nccn8C)cn7C)cn6C)cn5C)NC(=O)CCCOc5ccc(-c6nc7cc(-c8nc9cc(N%10CCN(C)CC%10)ccc9[nH]8)ccc7[nH]6)cc5)cn4C)cn3C)cn2C)cn1C | 0.335 | 0.091 | – | 0.263 | – | – | – | – | – | – | – | – | – | inactive | – | – | – | 0.088 | – | – | –
CN(C)CCCNC(=O)c1cc(NC(=O)c2nc(NC(=O)c3cc(NC(=O)c4cc(NC(=O)[C@H](N)CCNC(=O)c5cc(NC(=O)c6cc(NC(=O)c7cc(NC(=O)c8nccn8C)cn7C)cn6C)cn5C)cn4C)cn3C)cn2C)cn1C | 0.0015 | 0.646 | Active | 0.00452 | inactive | inactive | > 100 | 30.2 | 30.3 | 0.0206 | inactive | > 100 | 29.4 | inactive | 0.0252 | inactive | 43.9 | 0.524 | 41.9 | Active | GI50 (Human gammaherpesvirus 4 [22]): 12.9 µM
